Data set [1] can be described thus: Antiproliferative activity against human HCT116 cells assessed as reduction in cell viability after 72 hrs by ATPlite assay. Format: functional, cell-based. Conditions: HCT-116, 72 h. The procedure, abridged: (§1)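 IC50 determined in human cancer cell lines (HCT-116, A-375 melanoma, HL-60, A-549). Camptothecin and etoposide served as reference compounds.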
Background: ATP-based viability assays read luminescence as a measure of living cells.

The nature of data set [2]: Antiproliferative activity against human HCT116 cells assessed as reduction in cell viability at 10 uM after 72 hrs by ATPlite assay. Conditions: HCT-116, 72 h, read-out: GI. The class given is functional. The procedure, abridged:
(§2)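 HCT-116 human colon cancer cells exposed to compound for 72 h at 20, 10 or 1 μM. Growth inhibition is expressed as percentage relative to nontreated cells.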

Data set [3] is described as follows: Antiproliferative activity against human HL60 cells assessed as reduction in cell viability after 72 hrs by ATPlite assay. Conditions: HL-60, 72 h. The class given is functional, cell-based. The procedure, abridged:
as §1

A short description of data set [4]: Antiproliferative activity against human HCT116 cells assessed as reduction in cell viability at 20 uM after 72 hrs by ATPlite assay. The class given is functional. Conditions: HCT-116, 72 h, read-out: GI. The procedure, abridged: as §2
Data set [5] is described as follows: Antiproliferative activity against human HCT116 cells assessed as reduction in cell viability at 1 uM after 72 hrs by ATPlite assay. Format: functional. Conditions: HCT-116, 72 h, read-out: GI. The procedure, abridged:
as §2

A further data set deals with A549. The data set is described as follows: Antiproliferative activity against human A549 cells assessed as reduction in cell viability after 72 hrs by ATPlite assay. Format: functional, cell-based. The note with it: A549, 72 h. The method, boiled down: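 IC50 values were determined on a panel of four human cancer lines (HCT-116, A-549, HL-60, A-375), with camptothecin and etoposide as reference compounds.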

The subject of another data set is A-375. Description: Antiproliferative activity against human A375 cells assessed as reduction in cell viability after 72 hrs by ATPlite assay. The class given is functional, cell-based. The note with it: A-375, 72 h. The procedure, abridged: as §1
Data set [6] relates to Plasma. Description: Metabolic stability in rat plasma at 5 uM after 2 hrs by ZQ-LC-MS analysis. Format: ADME, cell-free. The method, boiled down: (§3)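 Compounds were incubated in rat, mouse and human plasma for 120 min at 37 °C. The result is reported as the percentage of parent compound remaining.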
Data set [7] has as its system Liver microsome. Description: Metabolic stability in rat liver microsomes at 2 uM after 1 hr by ZQ-LC-MS analysis. Format: ADME. A general note: Liver microsomes are a subcellular fraction often used to study metabolism.
Data set [8] concerns Plasma. The data set is described as follows: Metabolic stability in mouse plasma at 5 uM after 2 hrs by ZQ-LC-MS analysis. Format: ADME, cell-free. The method, boiled down:
as §3

Data set [9] concerns Liver microsome. The data set is described as follows: Metabolic stability in human liver microsomes at 2 uM after 1 hr by ZQ-LC-MS analysis. The class given is ADME.
Data set [10] in a line: Metabolic stability in mouse liver microsomes at 2 uM after 1 hr by ZQ-LC-MS analysis. Format: ADME.
The test system of data set [11] is Plasma. Description: Metabolic stability in human plasma at 5 uM after 2 hrs by ZQ-LC-MS analysis. Format: ADME, cell-free. The procedure, abridged: as §3

As usually defined, the IC50 is the concentration needed to halve the response being measured.

Take `CC(C)(C)OC(=O)NCC#CC1=C[C@@H]2C[C@@]3(OC(=O)C=C13)[C@H]1CCCCN21`: the IC50 was 1660 nM in data set [1], 5000 nM in data set [3], 2640 nM in the data set with A549 and 360 nM with A-375. For the same molecule, the inhibition of growth at 10 µM in data set [2] is 100%. In [4], the inhibition of growth at 20 µM was 100%. For the same molecule, the inhibition of growth at 1 µM in data set [5] came to 79.3%.
Turning to `CC(C)(C)OC(=O)NC1CCC(C#CC2=C[C@@H]3C[C@@]4(OC(=O)C=C24)[C@H]2CCCCN32)CC1` (some centres undefined), the inhibition of growth at 10 µM in data set [2] amounted to 100%. Besides, in [4], the inhibition of growth at 20 µM amounted to 100%. In addition, the inhibition of growth at 1 µM in data set [5] was 93.4%.
For `O=C1C=C2C(C#Cc3ccc(F)cc3)=C[C@@H]3C[C@@]2(O1)[C@H]1CCCCN31`, the IC50 in [1] was 2470 nM; in data set [3], over 10000 nM; in the data set with A549, 3990 nM; in the data set on A-375, 2820 nM. Besides, the inhibition of growth at 10 µM in data set [2] was 99.9%. In addition, the inhibition of growth at 20 µM in [4] is 100%. Also, the inhibition of growth at 1 µM in data set [5] is 87.3%.
For the molecule `CN(C)c1ccc(C#CC2=C[C@@H]3C[C@@]4(OC(=O)C=C24)[C@H]2CCCCN32)cc1`, the 50% inhibitory concentration (IC50) in [1] came to 420 nM; in data set [3], 420 nM; in the data set with A549 it was 600 nM; in the data set on A-375 it was 170 nM. Besides, the Stability result (with Plasma [6]; in the data set on Liver microsome [7]; in the data set with Plasma [8]; with Liver microsome [9]; in [10]; in the data set on Plasma [11]) was “Unstable” in each case. The inhibition of growth at 10 µM in [2] is 100%. Also, the inhibition of growth at 20 µM in data set [4] worked out at 100%. Moreover, the inhibition of growth at 1 µM in [5] was found to be 99.7%.
For the molecule `CN(C)c1ccc(C2=C[C@@H]3C[C@@]4(OC(=O)C=C24)[C@H]2CCCCN32)cc1`, the Stability result was “Stable” in the data set on Plasma [6]; “Unstable” in the data set on Liver microsome [7]; “Stable” with Plasma [8]; “Unstable” in the data set with Liver microsome [9]; “Unstable” in [10]; “Stable” with Plasma [11]. Moreover, in [2], the inhibition of growth at 10 µM is 5.6%. Besides, in [4], the inhibition of growth at 20 µM came out at 19.3%. The inhibition of growth at 1 µM in data set [5] is -1.4%.
In the case of `Cc1ccc(C#CC2=C[C@@H]3C[C@@]4(OC(=O)C=C24)[C@H]2CCCCN32)cc1`, the inhibition of growth at 10 µM in data set [2] stood at 100%. Moreover, the IC50 in data set [3] was over 10000 nM; in the data set on A549 it was over 10000 nM; in the data set on A-375, 1750 nM. Further, the inhibition of growth at 20 µM in data set [4] was found to be 100%. The inhibition of growth at 1 µM in data set [5] was 64%.
In the case of `O=C1C=C2C(C#CCCCO)=C[C@@H]3C[C@@]2(O1)[C@H]1CCCCN31`, in data set [2], the inhibition of growth at 10 µM came to 64.3%. Besides, in [4], the inhibition of growth at 20 µM came to 96.9%. Also, the inhibition of growth at 1 µM in data set [5] turned out to be 5.9%.
As for `CC(C)(O)C#CC1=C[C@@H]2C[C@@]3(OC(=O)C=C13)[C@H]1CCCCN21`, the inhibition of growth at 10 µM in data set [2] came out at 91.6%. In addition, the inhibition of growth at 20 µM in data set [4] is 97.7%. Also, in data set [5], the inhibition of growth at 1 µM came to 10.3%.
Turning to `C[Si](C)(C)C#CC1=C[C@@H]2C[C@@]3(OC(=O)C=C13)[C@H]1CCCCN21`, the inhibition of growth at 10 µM in data set [2] stood at 99%. Besides, the inhibition of growth at 20 µM in data set [4] was 99.3%. The inhibition of growth at 1 µM in [5] was 10.1%.
The matching figures for `CC(C)(C)OC(=O)NCCCC#CC1=C[C@@H]2C[C@@]3(OC(=O)C=C13)[C@H]1CCCCN21`: 98.8%, 99.9% and 60.1%.
The matching figures for `O=C1C=C2C(C#CCO)=C[C@@H]3C[C@@]2(O1)[C@H]1CCCCN31`: 94.9%, 98.9% and 5%.
As for `O=C1C=C2C(C#CCCCCl)=C[C@@H]3C[C@@]2(O1)[C@H]1CCCCN31`, the inhibition of growth at 10 µM in data set [2] is 97.8%. Also, the inhibition of growth at 20 µM in data set [4] came out at 99.2%. Moreover, the Stability result (in the data set on Liver microsome [7]; in the data set with Liver microsome [9]; in data set [10]) was “Unstable” each time. For the same molecule, the inhibition of growth at 1 µM in data set [5] is 6.1%.
Consider `COc1ccc(C#CC2=C[C@@H]3C[C@@]4(OC(=O)C=C24)[C@H]2CCCCN32)cc1`, for which the IC50 in data set [1] worked out at 340 nM; in data set [3] it was 660 nM; in the data set on A549, 290 nM; with A-375, 60 nM. The Stability entry in the data set with Plasma [6], with Plasma [8] and with Plasma [11] was “Unstable” each time. For the same molecule, the inhibition of growth at 10 µM in data set [2] turned out to be 100%. Besides, the inhibition of growth at 20 µM in data set [4] turned out to be 100%. For the same molecule, the inhibition of growth at 1 µM in [5] was 98.3%.
Regarding `O=C1C=C2C(C#Cc3cccnc3)=C[C@@H]3C[C@@]2(O1)[C@H]1CCCCN31`, the inhibition of growth at 10 µM in [2] turned out to be 100%. Moreover, the IC50 is over 10000 nM in [3], 4400 nM in the data set on A549 and 950 nM in the data set on A-375. Further, the inhibition of growth at 20 µM in [4] was found to be 100%. Also, the inhibition of growth at 1 µM in data set [5] was found to be 96.4%.
`CCN(CC)c1ccc(C#CC2=C[C@@H]3C[C@@]4(OC(=O)C=C24)[C@H]2CCCCN32)cc1`: the inhibition of growth at 10 µM in [2] was determined as 100%. For the same molecule, the inhibition of growth at 20 µM in data set [4] was 100%. Moreover, in data set [5], the inhibition of growth at 1 µM came to 98.2%.
`O=C1C=C2C(C#Cc3ccccc3C(F)(F)F)=C[C@@H]3C[C@@]2(O1)[C@H]1CCCCN31`: the inhibition of growth at 10 µM in data set [2] is 99.9%. The inhibition of growth at 20 µM in data set [4] was found to be 100%. The inhibition of growth at 1 µM in [5] came out at 55.8%.
Consider `O=C1C=C2C(C#Cc3ccc(N4CCCCC4)cc3)=C[C@@H]3C[C@@]2(O1)[C@H]1CCCCN31`, for which, in data set [2], the inhibition of growth at 10 µM came out at 100%. Also, the inhibition of growth at 20 µM in data set [4] came out at 100%. Further, in data set [5], the inhibition of growth at 1 µM is 98%.
Regarding `O=C1C=C2C(C#CC3C=CCCC3)=C[C@@H]3C[C@@]2(O1)[C@H]1CCCCN31` (some centres undefined), the inhibition of growth at 10 µM in [2] worked out at 98.1%. Moreover, the inhibition of growth at 20 µM in data set [4] is 97.3%. Also, in data set [5], the inhibition of growth at 1 µM is 3.3%.
With `O=C1C=C2C(C#Cc3ccccc3)=C[C@@H]3C[C@@]2(O1)[C@H]1CCCCN31`, the Stability result (in the data set with Plasma [6]; in the data set on Liver microsome [7]; with Plasma [8]; in the data set on Liver microsome [9]; in [10]; in the data set on Plasma [11]) was “Unstable” throughout. For the same molecule, the inhibition of growth at 10 µM in [2] came to 100%. Moreover, the inhibition of growth at 20 µM in [4] was determined as 100%. The inhibition of growth at 1 µM in data set [5] was determined as 91.9%.
`CC[C@@]1(O)C(=O)OCc2c1cc1n(c2=O)Cc2cc3ccccc3nc2-1` [CAMPTOTHECIN]: the half-maximal inhibitory concentration (IC50) in data set [1] is 3 nM; in data set [3], 35 nM; with A549, 9 nM; in the data set on A-375 it was 13 nM.
As for `COc1cccc2c1C(=O)c1c(O)c3c(c(O)c1C2=O)C[C@@](O)(C(=O)CO)C[C@@H]3O[C@H]1C[C@H](N)[C@H](O)[C@H](C)O1` [DOXORUBICIN], the inhibition of growth at 10 µM in data set [2] came out at 94.3%. In [4], the inhibition of growth at 20 µM was 95.6%. Besides, the inhibition of growth at 1 µM in data set [5] came to 99.6%.
As to `COc1cc([C@@H]2c3cc4c(cc3[C@@H](O[C@@H]3O[C@@H]5CO[C@@H](C)O[C@H]5[C@H](O)[C@H]3O)[C@H]3COC(=O)[C@H]23)OCO4)cc(OC)c1O` [ETOPOSIDE], the results for the IC50 in [1] and in data set [3] were over 10000 nM and 860 nM, respectively.
For the molecule `O=C1C=C2C=C[C@@H]3C[C@@]2(O1)[C@H]1CCCCN31` [SECURININE], the IC50 (in [1]; in data set [3]; in the data set with A549) was over 10000 nM throughout. The Stability result is on record as “Stable” with Plasma [6]; “Unstable” in the data set on Liver microsome [7]; “Stable” with Plasma [8]; “Stable” in the data set with Liver microsome [9]; “Unstable” in data set [10]; “Stable” with Plasma [11]. For the same molecule, the inhibition of growth at 10 µM in data set [2] worked out at 50.6%. Further, in data set [4], the inhibition of growth at 20 µM was found to be 90.7%. Also, the inhibition of growth at 1 µM in data set [5] is 7.6%.

The values above are taken from ChEMBL document CHEMBL3813637, “Synthesis and Antiproliferative and Metabolic Evaluations of Novel Securinine Derivatives” (ACS Med Chem Lett, 2016).
